# Results reported in ChEMBL document CHEMBL1155898 (J Med Chem, 2008).
# The source made the active and inactive calls.
# How the values were obtained:
# [1] = Displacement of [3H]flumazenil from CBR in bovine cortical membrane; type: cell membranes, Bos taurus
# Method in brief: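 Bovine or human cortical membranes washed free of endogenous GABA. […] Nonspecific binding with 10 µM diazepam. At least six concentrations over 3 log units, DMSO 2%. IC50 converted to Ki by Cheng-Prusoff (Kd 0.85 nM bovine, 0.91 nM human). Ki is the mean of three determinations.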
# [2] = system: Mus musculus; assay: Anticonvulsant activity in CD1 albino mouse assessed as pentylenetetrazole-induced convulsion latency time at 6.5 mg/kg, po; type: functional
# Method in brief: (§1)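 Mice dosed po or ip in 1% CMC (10 mL/kg). Pentylenetetrazole 90 mg/kg sc given 30 min later; clonic generalized convulsions observed over 30 min. ANOVA/Fisher PLSD versus vehicle controls.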
# [3] = system: Mus musculus; assay: Antianxiety activity in CD1 albino mouse assessed as number of crosses at 1 mg/kg, po by light-dark box method; type: functional
# Method in brief: (§2)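 Male CD-1 mice given drug po or ip in 1% CMC at 10 mL/kg. Light/dark box: number of transfers between compartments and time spent in the lit side recorded. At least 15-20 mice per group; ANOVA/Fisher PLSD versus vehicle.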
# [4] = system: Mus musculus; assay: Effect on learning and memory performance in CD1 albino mouse assessed as retention session latency at 3 mg/kg, po by passive avoidance test; type: functional
# Method in brief: (§3)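 Mice dosed po or ip in 1% CMC (10 mL/kg). Step-through passive avoidance in a two-compartment box (lit and dark, joined by guillotine door); latencies recorded in training and retention sessions. At least 15-20 mice per group; ANOVA/Fisher PLSD versus CMC controls.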
# [5] = system: Mus musculus; assay: Effect on ethanol-induced sleep in CD1 albino mouse assessed as induction time at 3 mg/kg, po; type: functional
# Method in brief: (§4)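 Mice dosed po or ip in 1% CMC (10 mL/kg). Ethanol 4 g/kg ip given 30 min later. Sleep time taken as duration of loss of righting reflex, cut-off 210 min. At least 15-20 mice per group; ANOVA/Fisher PLSD.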
# [6] = system: Mus musculus; assay: Anticonvulsant activity in CD1 albino mouse assessed as pentylenetetrazole-induced convulsion latency time at 3 mg/kg, po; type: functional; method in brief: as §1
# [7] = system: Mus musculus; assay: Effect on learning and memory performance in CD1 albino mouse assessed as training session latency at 3 mg/kg, po by passive avoidance test; type: functional; method in brief: as §3
# [8] = system: Mus musculus; assay: Antianxiety activity in CD1 albino mouse assessed as time spent in light at 1 mg/kg, po by light-dark box method; type: functional; method in brief: as §2
# [9] = system: Mus musculus; assay: Anticonvulsant activity in CD1 albino mouse assessed as pentylenetetrazole-induced death latency time at 6.5 mg/kg, po; type: functional; method in brief: as §1
# [10] = system: Mus musculus; assay: Antianxiety activity in CD1 albino mouse assessed as time spent in light at 12.5 mg/kg, po by light-dark box method; type: functional; method in brief: as §2
# [11] = system: Mus musculus; assay: Effect on ethanol-induced sleep in CD1 albino mouse assessed as induction time 1 mg/kg, ip; type: functional; details: route intraperitoneal; method in brief: as §4
# [12] = system: Mus musculus; assay: Anticonvulsant activity in CD1 albino mouse assessed as pentylenetetrazole-induced convulsion latency time at 12.5 mg/kg, po; type: functional; method in brief: as §1
# [13] = system: Mus musculus; assay: Antianxiety activity in CD1 albino mouse assessed as number of crosses at 0.3 mg/kg, po by light-dark box method; type: functional; method in brief: as §2
# [14] = system: Mus musculus; assay: Effect on learning and memory performance in CD1 albino mouse assessed as retention session latency at 12.5 mg/kg, po by passive avoidance test; type: functional; method in brief: as §3
# [15] = system: Mus musculus; assay: Effect on ethanol-induced sleep in CD1 albino mouse assessed as endurance time 12.5 mg/kg, po; type: functional; method in brief: as §4
# [16] = organism: Homo sapiens; assay: Displacement of [3H]flumazenil from CBR in human cortical membrane at 10 uM; type: cell membranes
# [17] = system: Mus musculus; assay: Antianxiety activity in CD1 albino mouse assessed as number of crosses at 6.5 mg/kg, po by light-dark box method; type: functional; method in brief: as §2
# [18] = system: Mus musculus; assay: Antianxiety activity in CD1 albino mouse assessed as time spent in light at 0.3 mg/kg, po by light-dark box method; type: functional; method in brief: as §2
# [19] = system: Mus musculus; assay: Toxic myorelaxant activity in CD1 albino mouse assessed as number of falls in 30 secs at 6.5 mg/kg, po after 30 mins by rotarod test; type: toxicity, organism-based; design: dose 6.5 mg/kg, route oral; details: in vivo
# Method in brief: (§5)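 Male CD-1 mice, dosed po or ip in 1% CMC (10 mL/kg). Rota-rod at 16 rpm; falls counted over 30 s, 30 min after dosing. At least 15-20 mice per group; ANOVA with Fisher PLSD versus CMC/saline controls.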
# [20] = system: Mus musculus; assay: Effect on ethanol-induced sleep in CD1 albino mouse assessed as induction time 6.5 mg/kg, po; type: functional; method in brief: as §4
# [21] = system: Mus musculus; assay: Effect on ethanol-induced sleep in CD1 albino mouse time assessed as endurance time 3 mg/kg, po; type: functional; method in brief: as §4
# [22] = organism: Bos taurus; assay: Displacement of [3H]flumazenil from CBR in bovine cortical membrane at 10 uM; type: cell membranes
# [23] = system: Mus musculus; assay: Toxic myorelaxant activity in CD1 albino mouse assessed as number of falls in 30 secs at 1 mg/kg, po after 30 mins by rotarod test; type: toxicity, organism-based; design: dose 1 mg/kg, route oral; details: in vivo; method in brief: as §5
# [24] = system: Mus musculus; assay: Anticonvulsant activity in CD1 albino mouse assessed as pentylenetetrazole-induced death latency time at 12.5 mg/kg, po; type: functional; method in brief: as §1
# [25] = Displacement of [3H]flumazenil from CBR in human cortical membrane; type: cell membranes
# Method in brief: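 Bovine or human cortical membranes washed free of endogenous GABA. Nonspecific binding with 10 µM diazepam. At least six concentrations over 3 log units, DMSO 2%. Ki is the mean of three determinations.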
# [26] = system: Mus musculus; assay: Toxic myorelaxant activity in CD1 albino mouse assessed as number of falls in 30 secs at 0.3 mg/kg, po after 30 mins by rotarod test; type: toxicity, organism-based; design: dose 0.3 mg/kg, route oral; details: in vivo; method in brief: as §5
# [27] = system: Mus musculus; assay: Antianxiety activity in CD1 albino mouse assessed as time spent in light at 6.5 mg/kg, po by light-dark box method; type: functional; method in brief: as §2
# [28] = organism: Rattus norvegicus; assay: Inverse agonist activity at CBR in Sprague-Dawley rat brain cortex assessed as decrease in chloride influx; type: functional
# [29] = organism: Homo sapiens; assay: Ratio of Ki for human CBR in absence of GABA to Ki for human CBR in presence of 50 uM GABA
# [30] = system: Mus musculus; assay: Effect on learning and memory performance in CD1 albino mouse assessed as training session latency at 12.5 mg/kg, po by passive avoidance test; type: functional; method in brief: as §3
# [31] = system: Mus musculus; assay: Effect on ethanol-induced sleep in CD1 albino mouse time assessed as endurance time 6.5 mg/kg, po; type: functional; method in brief: as §4
# [32] = system: Mus musculus; assay: Effect on ethanol-induced sleep in CD1 albino mouse time assessed as endurance time 1 mg/kg, ip; type: functional; details: route intraperitoneal; method in brief: as §4
# [33] = system: Mus musculus; assay: Effect on learning and memory performance in CD1 albino mouse assessed as training session latency at 6.5 mg/kg, po by passive avoidance test; type: functional; method in brief: as §3
# [34] = organism: Rattus norvegicus; assay: Agonist activity at CBR in Sprague-Dawley rat brain cortex assessed as increase in chloride influx; type: functional, tissue-based
# [35] = system: Mus musculus; assay: Toxic myorelaxant activity in CD1 albino mouse assessed as number of falls in 30 secs at 3 mg/kg, po after 30 mins by rotarod test; type: toxicity, organism-based; design: dose 3 mg/kg, route oral; details: in vivo; method in brief: as §5
# [36] = system: Mus musculus; assay: Antianxiety activity in CD1 albino mouse assessed as time spent in light at 3 mg/kg, po by light-dark box method; type: functional; method in brief: as §2
# [37] = system: Mus musculus; assay: Anticonvulsant activity in CD1 albino mouse assessed as pentylenetetrazole-induced death latency time at 3 mg/kg, po by; type: functional; method in brief: as §1
# [38] = system: Mus musculus; assay: Toxic myorelaxant activity in CD1 albino mouse assessed as number of falls in 30 secs at 12.5 mg/kg, po after 30 mins by rotarod test; type: toxicity, organism-based; design: dose 12.5 mg/kg, route oral; details: in vivo; method in brief: as §5
# [39] = system: Mus musculus; assay: Effect on ethanol-induced sleep in CD1 albino mouse assessed as induction time 12.5 mg/kg, po; type: functional; method in brief: as §4
# [40] = organism: Bos taurus; assay: Ratio of Ki for bovine CBR in absence of GABA to Ki for bovine CBR in presence of 50 uM GABA
# [41] = system: Mus musculus; assay: Antianxiety activity in CD1 albino mouse assessed as number of crosses at 3 mg/kg, po by light-dark box method; type: functional; method in brief: as §2
# [42] = system: Mus musculus; assay: Antianxiety activity in CD1 albino mouse assessed as number of crosses at 12.5 mg/kg, po by light-dark box method; type: functional; method in brief: as §2
# [43] = system: Mus musculus; assay: Effect on learning and memory performance in CD1 albino mouse assessed as retention session latency at 6.5 mg/kg, po by passive avoidance test; type: functional; method in brief: as §3
# [44] = system: Mus musculus; assay: Anticonvulsant activity in CD1 albino mouse assessed as pentylenetetrazole-induced death latency time at 1 mg/kg, ip; type: functional, organism-based; design: dose 1 mg/kg; method in brief: as §1
# [45] = system: Mus musculus; assay: Effect on learning and memory performance in CD1 albino mouse assessed as training session latency at 1 mg/kg, ip by passive avoidance test; type: functional; details: route intraperitoneal; method in brief: as §3
# [46] = system: Mus musculus; assay: Antianxiety activity in CD1 albino mouse assessed as time spent in light at 1 mg/kg, ip by light-dark box method; type: functional; details: route intraperitoneal; method in brief: as §2
# [47] = system: Mus musculus; assay: Effect on learning and memory performance in CD1 albino mouse assessed as retention session latency at 1 mg/kg, ip by passive avoidance test; type: functional; details: route intraperitoneal; method in brief: as §3
# [48] = system: Mus musculus; assay: Anticonvulsant activity in CD1 albino mouse assessed as pentylenetetrazole-induced convulsion latency time at 1 mg/kg, ip; type: functional, organism-based; design: dose 1 mg/kg; method in brief: as §1
structure (smiles),measurement,setting,value
CCOC(=O)c1ncn2c1CN(C)C(=O)c1cc(F)ccc1-2 [FLUMAZENIL],Ki,[1],1.9 nM
CCOC(=O)c1ncn2c1CN=C(c1cccc([N+](=O)[O-])c1)c1cc(F)ccc1-2,Time,[2],19.3 min
same,Activity,[3],8.6
same,Time,[4],88.7 s
same,Time,[5],6.1 min
same,Time,[6],18.7 min
same,Time,[7],18.3 s
same,Time,[8],132 s
same,Time,[9],22.5 min
same,Ki,[1],4.4 nM
same,Time,[10],186.8 s
same,Time,[11],6.8 min
same,Time,[12],23.6 min
same,Activity,[13],14.6
same,Time,[14],55.7 s
same,Time,[15],177.8 min
same,Activity,[16],> 80%
same,Activity,[17],5.4
same,Activity,[18],123.7
same,Activity,[19],2.7
same,Time,[20],7.3 min
same,Time,[21],13.5 min
same,Activity,[22],> 80%
same,Activity,[23],2.2
same,Time,[24],39.8 min
same,Ki,[25],9.7 nM
same,Activity,[26],2.3
same,Time,[27],181.2 s
same,Activity,[28],Active
same,Ratio Ki,[29],1.2
same,Time,[30],16 s
same,Time,[31],118.2 min
same,Time,[32],177.8 min
same,Time,[33],17.9 s
same,Activity,[34],Active
same,Activity,[35],2.1
same,Time,[36],169.3 s
same,Time,[37],21.9 min
same,Activity,[38],4.4
same,Time,[39],6.8 min
same,Ratio Ki,[40],1.19
same,Activity,[41],5.6
same,Activity,[42],5.1
same,Time,[43],76.5 s
CN1C(=O)CN=C(c2ccccc2)c2cc(Cl)ccc21 [DIAZEPAM],Activity,[44],inactive
same,Time,[11],4.6 min
same,Time,[45],20.9 s
same,Time,[32],>210 min
same,Time,[46],175.3 s
same,Time,[47],52.3 s
same,Activity,[48],inactive
CCOC(=O)c1ncn2c1CN=C(c1ccc([N+](=O)[O-])cc1)c1ccccc1-2,IC50,[1],1.8 nM
CCOC(=O)c1ncn2c1CN=C(c1ccc([N+](=O)[O-])cc1)c1cc(F)ccc1-2,Ki,[1],14.8 nM
same,Activity,[16],> 80%
same,Activity,[22],> 80%
same,Ki,[25],20 nM
same,Activity,[28],Active
same,Ratio Ki,[29],0.86
same,Activity,[34],Active
same,Ratio Ki,[40],0.89
CN1C(=O)CN=C(c2ccccc2F)c2cc([N+](=O)[O-])ccc21 [FLUNITRAZEPAM],Ki,[1],5.17 nM
same,Ki,[25],6.5 nM
same,Ratio Ki,[29],1.6
same,Ratio Ki,[40],1.68
